KDM4C inh: blocks human GASC-1 (KDM4C) demethylase activity. Q9H3R0. GST-KDM4C 2-372, H3K9me3 peptide, LANCE TR-FRET. inhibition, % at 12.5 µM. 96,000 tested, 0.15% active. AID 720574;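 active = mean replicate inhibition above about 25%, with at least 55% of replicates also reaching it, limit read from the data, passing the limit was not always enough; inconclusive = only one of those two conditions met; inactive = neither condition met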
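reagent = H3K9me3 peptide substrate, Fe(II), 2-oxoglutarate | system = GST-tagged GASC-1 (JMJD2C) catalytic fragment, aa 2-372 | amount = enzyme final amount 10 nM | read-out = Fall in 671/618 emission ratio as inhibition | medium = HEPES buffer, pH 7.5, plus ascorbate | schedule = 30 min reaction, 60 min detection, RT | measured by = LANCE TR-FRET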
IDH1 R132H inh: IDH1 R132H (human) inhibition; O75874; inhibition, % at 10 µM; IDH1 R132H reductase, diaphorase/resazurin fluorescence, 60 min; 70,000 tested, 0.18% active; in the data active = inhibition above about 34%; inconclusive = no clear call, values can overlap the other calls; inactive = below about 11%;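 note: 0% = DMSO and 100% = no enzyme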
Target sequence (O75874 whole entry R132H): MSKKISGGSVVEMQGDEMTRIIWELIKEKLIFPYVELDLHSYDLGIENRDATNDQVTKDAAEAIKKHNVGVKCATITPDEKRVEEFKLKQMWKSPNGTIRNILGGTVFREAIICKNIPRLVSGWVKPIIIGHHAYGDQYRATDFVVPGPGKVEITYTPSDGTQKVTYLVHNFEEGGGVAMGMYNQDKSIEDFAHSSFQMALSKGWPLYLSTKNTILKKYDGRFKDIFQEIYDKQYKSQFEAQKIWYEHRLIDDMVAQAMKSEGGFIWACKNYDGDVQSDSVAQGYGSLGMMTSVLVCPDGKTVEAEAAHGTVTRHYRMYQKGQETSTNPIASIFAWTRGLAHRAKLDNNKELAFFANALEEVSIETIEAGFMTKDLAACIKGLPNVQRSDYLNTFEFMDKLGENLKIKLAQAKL
T cruzi growth-1: T. cruzi proliferation inhibition. T. cruzi beta-gal in NIH3T3, GalScreen luminescence, 90 h. inhibition, % at 8.34 µM. 77,000 tested, 5.9% active;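 active = mean inhibition above about 93%, with at least 55% of replicates each passing it, limit read from the data, passing the limit was not always enough; inconclusive = only one of those two conditions holds; inactive = neither condition holds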
Pf Dd2 growth: P. falciparum Dd2 growth inhibition; activity change, % at 10 µM; SYBR Green, 72 h; stronger effect = lower value; 94,000 tested, 2.3% active; in the data active = activity change below about -80%; inconclusive = no clear call, values can overlap the other calls
T cruzi growth-2: Trypanosoma cruzi proliferation inhibition. shares compounds with T cruzi growth-1. 5,600 tested, 72% active. AID 651739. inhibition, % at 8.35 µM. T. cruzi beta-gal in NIH3T3, GalScreen luminescence, 90 h;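 active = mean replicate inhibition above about 95% and at least 55% of replicates individually reaching it, limit read from the data; inconclusive = only one of the two criteria is met; inactive = neither criterion is met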
T cruzi growth-3: inhibitors of T. cruzi proliferation; shares compounds with T cruzi growth-1; T. cruzi beta-gal in NIH3T3, GalScreen luminescence, 90 h; inhibition, % at 2.09 µM; 5,600 tested, 21% active; AID 651740;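 active = mean inhibition above about 95%, with at least 55% of replicates also reaching it, limit read from the data; inconclusive = meets just one of the two conditions; inactive = meets neither condition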;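 note: plate controls were neutral control median for no effect and positive control median for full effect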
NIH3T3 tox: cytotoxicity in mouse NIH/3T3 fibroblasts | 5,600 tested, 14% active | cytotoxicity (signal decrease), % at 8.35 µM | NIH/3T3 viability, CellTiter-Glo ATP luminescence, 90 h | shares compounds with T cruzi growth-1;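 active = mean signal decrease across replicates above about 35% based on untreated-well scatter, with enough replicates individually passing, limit read from the data; inconclusive = no rule stated though some were filed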;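 note: 0% = median of neutral control wells and 100% = median of positive control wells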
3T3 cytotox 2: NIH/3T3 (mouse) viability loss; shares compounds with T cruzi growth-1; NIH/3T3 viability, CellTiter-Glo ATP luminescence, 90 h; inhibition, % at 24.9 µM; 5,600 tested, 56% active;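 active = mean loss of cell viability signal at or above a set limit, and enough replicates individually reaching it; inconclusive = meets only the mean limit or only the replicate share; inactive = meets neither condition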;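 note: 0% = median of neutral control wells and 100% = median of positive control wells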
* hit, by the source's call; ? = inconclusive; . = no result shown. Most compounds without a hit are left out; they make up all but 5.9% or so of the library.

SMILES | KDM4C inh | IDH1 R132H inh | T cruzi growth-1 | Pf Dd2 growth | T cruzi growth-2 | T cruzi growth-3 | NIH3T3 tox | 3T3 cytotox 2
CCOC(=O)c1c(NC(=O)c2cccc(S(=O)(=O)N3CCCCCC3)c2)sc2c1CCC2 | . | 0 | . | . | . | . | . | .
CO[C@H]1CN(C)C(=O)c2cc(NC(=O)c3nc4ccccc4s3)ccc2OC[C@H](C)NC[C@H]1C | -3 | 0 | -52 | -54 | . | . | . | .
O=C(C1CCCC1)N1CCCCN2[C@H](CO)[C@@H](c3ccc(C#CC4(O)CCCC4)cc3)[C@H]2C1 | . | . | 104* | -13 | -5 | 20 | 6 | 19
COc1ccc(NC(=O)Nc2ccc3c(c2)C(=O)N([C@@H](C)CO)C[C@H](C)[C@@H](CN(C)Cc2ccccc2)OCCCC[C@H](C)O3)cc1 | 2 | . | 103* | -45 | 104* | 81 | -7 | 102*
COc1ccc(NC(=O)N(C)C[C@H]2OCCCC[C@@H](C)Oc3ccc(NC(=O)Nc4ccc(C(F)(F)F)cc4)cc3C(=O)N([C@@H](C)CO)C[C@H]2C)cc1 | 0 | . | 109* | -62 | 105* | 113* | 10 | 6
C[C@@H]1CN([C@H](C)CO)C(=O)Cc2cc(NS(=O)(=O)c3ccc(F)cc3)ccc2O[C@H]1CN(C)Cc1ccccc1 | 1 | 0 | 97* | 7 | 110* | 14 | 0 | 23
COc1ccc(NC(=O)Nc2ccc3c(c2)C(=O)N([C@H](C)CO)C[C@@H](C)[C@H](CN(C)Cc2ccc4c(c2)OCO4)OCCCC[C@@H](C)O3)cc1 | -1 | . | 101* | -83* | 93 | 95 | ? | 106*
CCn1c2ccccc2c2cc(NC(=O)COc3ccc([N+](=O)[O-])cc3)ccc21 | . | 1 | . | . | . | . | . | .
Cc1ccc(S(=O)(=O)N(C)C[C@@H]2Oc3cc(C#CC4CCCC4)ccc3S(=O)(=O)N([C@@H](C)CO)C[C@H]2C)cc1 | 6 | 0 | 127* | -69 | 101* | 99* | 46* | 77*
C[C@H]1CN([C@@H](C)CO)C(=O)Cc2cc(NC(=O)Cc3cn(C)c4ccccc34)ccc2O[C@H]1CN(C)C(=O)Nc1cccc2ccccc12 | -1 | -1 | 29 | -33 | . | . | . | .
CC(C)C#Cc1ccc([C@@H]2[C@H](CO)N3CCCCN(S(=O)(=O)Cc4ccccc4)C[C@@H]23)cc1 | -1 | . | 102* | -63 | 104* | 72 | 47* | 105*
C[C@H](CO)N1C[C@H](C)[C@@H](CN(C)Cc2ccc(C(=O)O)cc2)Oc2c(NC(=O)c3nc4ccccc4s3)cccc2C1=O | 0 | -10 | 42 | 9 | . | . | . | .
C[C@@H]1CN([C@@H](C)CO)C(=O)c2cc(NS(=O)(=O)c3ccc(F)cc3)ccc2O[C@H]1CN(C)Cc1ccc(-c2ccccc2)cc1 | -1 | 1 | ? | -4 | 106* | 83 | 8 | 103*
Cc1ccc(-c2nnc3c4ccccc4c(C)nn23)cc1S(=O)(=O)NCc1cccnc1 | . | 0 | . | . | . | . | . | .
C[C@@H](NC(=O)[C@@H]1N[C@@H]2c3ccc(C4=CCCCC4)c(=O)n3C[C@@H]2[C@H]1CO)c1ccccc1 | 0 | . | 101* | 4 | 109* | -4 | 2 | 7
C[C@@H]1CN([C@@H](C)CO)C(=O)c2cc(C3=CCCCC3)cnc2O[C@H]1CN(C)C(=O)Cc1ccncc1 | 0 | . | . | -19 | . | . | . | .
CC(C)CC#Cc1ccc2c(c1)O[C@@H](CN(C)S(=O)(=O)c1ccc(F)cc1)[C@@H](C)CN([C@@H](C)CO)S2(=O)=O | 1 | 0 | . | -53 | . | . | . | .
C[C@@H]1CN([C@@H](C)CO)C(=O)c2cc(NC(=O)c3ccccc3)ccc2O[C@@H](C)CCCCO[C@H]1CN(C)Cc1ccncc1 | 1 | . | 101* | -19 | 109* | 32 | 14 | 17
CC(C(=O)Nc1ccc(Oc2ccccc2)cc1)N(c1ccc(Cl)cc1)S(C)(=O)=O (stereo not given) | . | 0 | . | . | . | . | . | .
CC(C)C#Cc1ccc2c(c1)O[C@H](CN(C)Cc1ccccc1)[C@@H](C)CN([C@@H](C)CO)S2(=O)=O | 0 | 0 | 106* | -70 | 91 | 103* | -19 | 106*
O=C(c1ccco1)N1CCc2sccc2C1c1ccc(OC(F)(F)F)cc1 (stereo not given) | . | 0 | . | . | . | . | . | .
COc1cccc(-c2ccc([C@@H]3[C@H]4CN(C(=O)NC(C)C)CCCCN4[C@H]3CO)cc2)c1 | 0 | . | 75 | 33 | . | . | . | .
CO[C@H](CN(C)C(=O)Nc1ccc(Cl)cc1)[C@H](C)CN(Cc1ccccc1Cl)[C@H](C)CO | 3 | 0 | 109* | -51 | 109* | 63 | ? | 60*
O=C(C[C@@H]1CC[C@@H]2[C@H](COC[C@H](O)CN2CCC(F)(F)F)O1)NCC1CCCCC1 | 2 | . | 117* | 4 | 9 | 13 | -11 | -20
COc1ccc(-c2ccc([C@H]3[C@H](C#N)N(C(=O)NC4CCCCC4)[C@H]3CO)cc2)cc1 | -3 | . | 101* | -24 | 102* | 56 | 26 | 75*
SMILES | KDM4C inh | IDH1 R132H inh | T cruzi growth-1 | Pf Dd2 growth | T cruzi growth-2 | T cruzi growth-3 | NIH3T3 tox | 3T3 cytotox 2
CCOC(=O)c1sc(NC(=O)c2cc(-c3ccccc3)on2)c(C(=O)OCC)c1C | . | 1 | . | . | . | . | . | .
C[C@@H]1CN([C@H](C)CO)C(=O)c2cc(/C=C/c3ccccc3)cnc2O[C@H]1CN(C)Cc1ccncc1 | 1 | 3 | 113* | -11 | 105* | 66 | 14 | 30*
CCCNC(=O)[C@@H]1[C@@H](CO)[C@@H]2Cn3c(cccc3=O)[C@@H]2N1CC1CCCCC1 | 3 | . | 2 | 2 | . | . | . | .
COC(=O)c1ccccc1NC(=O)CN1CCN(C)CC1 | . | 0 | . | . | . | . | . | .
COc1cccc(-c2ccccc2[C@@H]2[C@@H](CO)N(C(=O)Cc3ccccc3)[C@H]2C#N)c1 | -2 | . | . | -17 | . | . | . | .
COc1ccc(C#Cc2ccc3c(c2)O[C@H](CN(C)C(=O)NC2CCCCC2)[C@@H](C)CN([C@@H](C)CO)S3(=O)=O)cc1 | -6 | 1 | ? | -70 | 109* | 107* | 8 | 64*
C[C@@H]1CN([C@H](C)CO)C(=O)c2cc(NC(=O)c3ccccc3)ccc2O[C@@H](C)CCCCO[C@@H]1CN(C)S(=O)(=O)c1ccccc1 | -1 | . | 24 | -72 | . | . | . | .
O=C(CSc1nnc(-c2cccc3ccccc23)n1-c1ccccc1)NC1CC1 | . | -1 | . | . | . | . | . | .
C[C@@H]1CN([C@H](C)CO)C(=O)c2cc(NC(=O)C3CCCCC3)ccc2O[C@@H](C)CCCCO[C@H]1CN(C)Cc1ccccc1 | 8 | . | 99 | -56 | . | . | . | .
COc1ccc(CNC(=O)C[C@@H]2C[C@H]3c4cc(NC(=O)C5CCC5)ccc4O[C@H]3[C@H](CO)O2)cc1 | 0 | -2 | 177* | -8 | ? | -1 | 6 | 18

Compound activity as filed in PubChem BioAssay.
